≈ marks a conversion by molar mass, not a printed value.
What was measured:
Type in all cases: functional
[1] = system: MCF7; assay: Growth inhibition of human MCF7 cells at 10 uM after 24 hrs by SRB assay; details: MCF7, 24 h, read-out: GI
Summary of the method: (§1)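 Human breast cancer MCF-7 cells were exposed to each compound at four doses (1 × 10^-7, 10^-6, 10^-5 and 10^-4 M) and growth was read by sulforhodamine B assay. Values are % control growth, with negative numbers meaning cell kill. GI50 is the concentration giving 50% inhibition of cell growth. Positive controls were included, and each experiment was done three times.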

[2] = system: MCF7; assay: Growth inhibition of human MCF7 cells at 100 uM after 24 hrs by SRB assay; details: MCF7, 24 h, read-out: GI; summary of the method: as §1
[3] = system: MCF7; assay: Growth inhibition of human MCF7 cells at 0.1 uM after 24 hrs by SRB assay; details: MCF7, 24 h, read-out: GI; summary of the method: as §1
[4] = system: Mycobacterium tuberculosis; assay: Antitubercular activity against Mycobacterium tuberculosis H37Rv after 5 days by microplate Alamar blue assay; details: 120 h
Summary of the method: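 MIC read by resazurin (Alamar Blue) microplate assay after 5 days of incubation at 37 °C. Run in duplicate each time, repeated twice, and MIC confirmed in a BacT/ALERT MP mycobacterial detection system.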

[5] = system: MCF7; assay: Growth inhibition of human MCF7 cells at 1 uM after 24 hrs by SRB assay; details: MCF7, 24 h, read-out: GI; summary of the method: as §1
[6] = system: MCF7; assay: Growth inhibition of human MCF7 cells after 24 hrs by SRB assay; details: MCF7, 24 h; summary of the method: as §1

Structure (SMILES)	inhibition of growth at 10 µM [1]	inhibition of growth at 100 µM [2]	inhibition of growth at 0.1 µM [3]	MIC [4]	inhibition of growth at 1 µM [5]	GI50 [6]
CCOC(=O)C1=C(C)NC(=S)NC1c1cn(-c2ccccc2)nc1-c1ccc(Cl)cc1 (stereo unspecified)	70.6%	99.2%	4.1%	0.125 µg/mL (≈ 0.276 µM)	12%	33.2 µM
CCOC(=O)C1=C(C)NC(=O)NC1c1cn(-c2ccccc2)nc1-c1ccc(Cl)cc1 (stereo unspecified)	17.1%	70.3%	–	0.25 µg/mL (≈ 0.572 µM)	–	68.8 µM
CCOC(=O)C1=C(C)NC(=O)NC1c1cn(-c2ccccc2)nc1-c1ccccc1 (stereo unspecified)	< 10%	86%	–	16 µg/mL (≈ 39.8 µM)	–	60.8 µM
CCOC(=O)C1=C(C)NC(=S)NC1c1cn(-c2ccccc2)nc1-c1ccccc1 (stereo unspecified)	30.4%	-12%	–	32 µg/mL (≈ 76.5 µM)	–	42 µM
CC1=C(C(=O)Nc2ccccc2)C(c2cn(-c3ccccc3)nc2-c2ccccc2)NC(=O)N1 (stereo unspecified)	< 10%	63.2%	–	32 µg/mL (≈ 71.2 µM)	–	80.6 µM
CC1=C(C(=O)Nc2ccccc2)C(c2cn(-c3ccccc3)nc2-c2ccccc2)NC(=S)N1 (stereo unspecified)	< 10%	57.4%	–	32 µg/mL (≈ 68.7 µM)	–	88.2 µM
CC1=C(C(=O)Nc2ccc(C)cc2)C(c2cn(-c3ccccc3)nc2-c2ccccc2)NC(=O)N1 (stereo unspecified)	11.9%	68.6%	–	32 µg/mL (≈ 69 µM)	–	71.7 µM
CC1=C(C(=O)Nc2ccc(C)cc2)C(c2cn(-c3ccccc3)nc2-c2ccccc2)NC(=S)N1 (stereo unspecified)	19.7%	84.3%	–	16 µg/mL (≈ 33.4 µM)	–	56.1 µM
COc1ccc(NC(=O)C2=C(C)NC(=S)NC2c2cn(-c3ccccc3)nc2-c2ccccc2)cc1 (stereo unspecified)	< 10%	63.9%	–	8 µg/mL (≈ 16.1 µM)	–	77.3 µM
CC1=C(C(=O)Nc2ccc(Cl)cc2)C(c2cn(-c3ccccc3)nc2-c2ccccc2)NC(=S)N1 (stereo unspecified)	48.6%	-12.8%	–	8 µg/mL (≈ 16 µM)	–	34.7 µM
CC1=C(C(=O)Nc2ccccc2Cl)C(c2cn(-c3ccccc3)nc2-c2ccccc2)NC(=O)N1 (stereo unspecified)	13.9%	72.2%	–	32 µg/mL (≈ 66.1 µM)	–	66.6 µM
CC1=C(C(=O)Nc2ccccc2Cl)C(c2cn(-c3ccccc3)nc2-c2ccccc2)NC(=S)N1 (stereo unspecified)	16.5%	68.5%	–	16 µg/mL (≈ 32 µM)	–	68.8 µM
CC1=C(C(=O)Nc2ccc([N+](=O)[O-])cc2)C(c2cn(-c3ccccc3)nc2-c2ccccc2)NC(=O)N1 (stereo unspecified)	27.3%	-17.7%	–	16 µg/mL (≈ 32.4 µM)	–	35.5 µM
CC1=C(C(=O)Nc2ccc([N+](=O)[O-])cc2)C(c2cn(-c3ccccc3)nc2-c2ccccc2)NC(=S)N1 (stereo unspecified)	48.4%	99.3%	–	32 µg/mL (≈ 62.7 µM)	–	41.4 µM
CC1=C(C(=O)Nc2ccccc2)C(c2cn(-c3ccccc3)nc2-c2ccc(Cl)cc2)NC(=O)N1 (stereo unspecified)	19.6%	71.7%	–	2 µg/mL (≈ 4.13 µM)	–	65.5 µM
CC1=C(C(=O)Nc2ccccc2)C(c2cn(-c3ccccc3)nc2-c2ccc(Cl)cc2)NC(=S)N1 (stereo unspecified)	24.2%	74.7%	–	32 µg/mL (≈ 64 µM)	–	61.5 µM
CC1=C(C(=O)Nc2ccc(C)cc2)C(c2cn(-c3ccccc3)nc2-c2ccc(Cl)cc2)NC(=O)N1 (stereo unspecified)	13.6%	70.4%	–	32 µg/mL (≈ 64.3 µM)	–	69.7 µM
CC1=C(C(=O)Nc2ccc(C)cc2)C(c2cn(-c3ccccc3)nc2-c2ccc(Cl)cc2)NC(=S)N1 (stereo unspecified)	63.7%	84.9%	–	2 µg/mL (≈ 3.89 µM)	–	43.5 µM
COc1ccc(NC(=O)C2=C(C)NC(=O)NC2c2cn(-c3ccccc3)nc2-c2ccc(Cl)cc2)cc1 (stereo unspecified)	< 10%	72.1%	–	1 µg/mL (≈ 1.95 µM)	–	69.7 µM
COc1ccc(NC(=O)C2=C(C)NC(=S)NC2c2cn(-c3ccccc3)nc2-c2ccc(Cl)cc2)cc1 (stereo unspecified)	< 10%	72%	–	16 µg/mL (≈ 30.2 µM)	–	70 µM
CC1=C(C(=O)Nc2ccc(Cl)cc2)C(c2cn(-c3ccccc3)nc2-c2ccc(Cl)cc2)NC(=O)N1 (stereo unspecified)	< 10%	88.7%	–	32 µg/mL (≈ 61.7 µM)	–	56.9 µM

Source: ChEMBL document CHEMBL2016524, “Synthesis and in vitro anticancer and antitubercular activity of diarylpyrazole ligated dihydropyrimidines possessing lipophilic carbamoyl group” (2012)
